Bioassay records from PubChem BioAssay.
MrgX1 antagonist: antagonists of human MrgX1 receptor; MRGX1-HEK293 calcium flux, Fluo-4, BAM8-22 antagonism; stronger effect = lower value; B-score at 10 µM; 1.3% of 310,000 active;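 active = calcium-response B-score plate-corrected more than 3 library SD below zero, starting fluorescence within 5 deviations, no agonist response on first addition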;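 note: peak minus trough fluorescence over baseline after final BAM8-22 challenge near maximal dose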
Target sequence (Q96LB2 whole entry, looked up): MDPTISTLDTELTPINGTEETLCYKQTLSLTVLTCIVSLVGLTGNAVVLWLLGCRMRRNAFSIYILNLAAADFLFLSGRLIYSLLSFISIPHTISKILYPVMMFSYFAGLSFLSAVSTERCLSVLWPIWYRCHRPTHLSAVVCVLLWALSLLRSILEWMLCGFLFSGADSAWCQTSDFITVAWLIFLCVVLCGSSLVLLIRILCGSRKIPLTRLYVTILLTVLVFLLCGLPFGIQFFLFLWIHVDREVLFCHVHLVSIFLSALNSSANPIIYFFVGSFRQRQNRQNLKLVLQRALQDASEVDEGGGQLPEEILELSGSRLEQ
RGS4 act: RGS4 potentiation or activation. HEK293 M3R/inducible RGS4, carbachol calcium flux Fluo4; stronger effect = lower value. 0.92% of 310,000 active. AID 463111. B-score at 10 µM;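 active = B-score of the integrated calcium signal more than 4 SD below the library mean, with starting fluorescence not abnormally high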;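 note: negative B-score means reduced calcium response which marks RGS4 activation or potentiation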
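Material: M3R-expressing HEK293 line, RGS4 induced by doxycycline | Schedule: Overnight RGS4 induction, 30 min dye load 37 °C, 20 min compound RT | Measured by: Fluo4 fluorescence kinetic imaging of calcium | Read-out: Integrated calcium ratio converted to B score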
RGS4 block: human RGS4 inhibition. B-score at 10 µM. HEK293 M3R/RGS4 inducible, Fluo-4 calcium flux; stronger effect = higher value; triggered by carbachol at its EC20. P49798. 0.45% of 310,000 active. AID 463165;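 active = B-score, a plate-corrected calcium signal, over three deviations above library mean, with baseline fluorescence within five deviations of library mean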;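 note: RGS4 expression induced by doxycycline in cells with stable M3 receptor; B-score is computed from the integrated fluorescence ratio over baseline after carbachol; higher B-score means a larger calcium signal and so more RGS4 inhibition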
Target sequence (P49798 whole entry, looked up): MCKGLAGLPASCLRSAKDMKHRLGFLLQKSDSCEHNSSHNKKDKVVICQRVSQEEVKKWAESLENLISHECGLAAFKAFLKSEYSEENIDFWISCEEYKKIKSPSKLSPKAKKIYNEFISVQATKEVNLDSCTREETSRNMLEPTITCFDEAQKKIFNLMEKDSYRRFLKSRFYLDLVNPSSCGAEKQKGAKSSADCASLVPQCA
MrgX1 PAM: human MrgX1 positive allosteric modulation, primary screen; AID 588675; 0.63% of 310,000 active; MrgX1-HEK293, Fluo-4 calcium flux, FDSS; stronger effect = higher value; B-score at 10 µM; Q96LB2;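 active = plate-corrected calcium response at least 3 library SD above typical, normal starting fluorescence, not activating the receptor alone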;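 note: compound read alongside a low EC10 to EC30 dose of BAM8-22 agonist; peak minus trough fluorescence over baseline measured at the second addition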
MrgX1 ag: activates human MrgX1 receptor signaling; AID 588627; 0.44% of 310,000 active; Q96LB2; B-score at 10 µM; MrgX1-HEK293 cells, Fluo-4 calcium fluorescence, agonist mode; stronger effect = higher value;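 active = calcium response B-score plate-corrected fluorescence ratio at least 3 library SD, with starting fluorescence B-score inside 5 SD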
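times = overnight plating, then 30 min 37 °C plus 30 min room-temperature dye loading | assay system = stable human MrgX1 HEK293 cell line | input = fifteen thousand cells per well | signal = kinetic calcium dye fluorescence, Fluo-4 NW | dosing = compound delivered in addition one of three | read-out = B-scored fluorescence response ratio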
RGS4 block valid: RGS4 inhibitor validation | shares compounds with RGS4 block | HEK293 M3R/RGS4, carbachol calcium Fluo-4 fluorescence; carbachol added at its EC20; 0 = buffer wells, 100 = carbachol control | calcium response, % at 10 µM | 65% of 1,700 active | AID 492999;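 active = duplicate-averaged calcium response above the buffer-only control mean plus 5 SD of those controls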;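 note: integrated fluorescence ratio F max minus min over baseline F0; higher response in RGS4-induced cells means RGS4 inhibition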
M3R Ca ctr: checks RGS4 inhibitor effects in non-induced HEK293 M3R cells. carbachol calcium Fluo-4; submaximal (EC20) carbachol stimulus; buffer wells 0%, carbachol control wells 100%. AID 493000. shares compounds with RGS4 block. activity (percent), % at 10 µM. 20% of 1,900 active; call rule not given here;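 note: RGS4 induction absent so cells express M3R without RGS4; higher means more calcium signal and flags a non-specific hit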
M3R basal Ca ctr: signal in non-induced cells without carbachol, RGS4 inhibitor counter-screen | 22% of 1,900 active | HEK293 M3R/RGS4 non-induced, Fluo-4 calcium, no carbachol; normalised: buffer wells 0%, carbachol wells 100% | shares compounds with RGS4 block | calcium response (agonist-mode artifact), % at 10 µM;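 active = duplicate-averaged calcium rise in uninduced cells above buffer wells' mean plus 5 SD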
* = called active by the depositor; i = inactive; nt = not tested or not shown. In the library only some 3.5% were active in any assay of this set; here they are far more common.

SMILES	MrgX1 antagonist	RGS4 act	RGS4 block	MrgX1 PAM	MrgX1 ag	RGS4 block valid	M3R Ca ctr	M3R basal Ca ctr
CC1CCN(c2c(NCC3CCC(C(=O)NCCCc4ccccc4)CC3)c(=O)c2=O)CC1 (centres undefined)	i	i	6.4*	i	i	6.0%*	i	i
NC(=O)C1CCN(c2ncc(C(F)(F)F)cc2Cl)CC1	i	i	i	i	i	nt	nt	nt
O=C(Nc1cccn(Cc2c(Cl)cccc2Cl)c1=O)c1c(Cl)cccc1Cl	i	i	i	i	i	nt	nt	nt
CC(C)C(=O)Nc1cccc(-c2nc3ncccc3o2)c1	i	i	i	i	i	nt	nt	nt
Clc1ccc(-c2ccc(C=Nc3ccc(N4CCOCC4)cc3)o2)c(Cl)c1	i	i	5.4*	i	i	i	i	16%*
CCOc1cc(/C=C\c2[nH]c(=O)[nH]c(=O)c2[N+](=O)[O-])ccc1OC(C)CC (centres undefined)	i	i	i	i	i	nt	i	50%*
CCOCCCNC(=O)/C(C#N)=C/c1ccc(Cl)c([N+](=O)[O-])c1	i	i	11*	i	i	34%*	i	i
Cc1ccc(NC(=S)NC(=O)Cc2ccccc2)c(O)c1	i	i	i	i	i	nt	nt	nt
Nc1ccccc1SCC(=O)Nc1ccc2c(c1)OCCO2	i	i	i	i	i	nt	nt	nt
COc1cc(/C=C2\C(=O)N(c3ccc(NC(C)=O)cc3)N=C2c2ccccc2)ccc1O	i	i	6.2*	i	i	i	i	16%*
CC(C)Oc1ccc(C(=O)N/N=C/c2ccc(-c3ccc(S(=O)(=O)Nc4ncccn4)cc3)o2)cc1	i	i	i	i	i	nt	nt	nt
O=C1Nc2ccc(Br)cc2/C1=C/C(=O)c1ccc2c(c1)OCO2	-5*	i	6.1*	i	i	i	41%*	i
CCC(c1nnc(SCC(=O)Nc2ccc(NC(C)=O)cc2)n1Cc1ccccc1)N(C)C (centres undefined)	i	i	i	i	i	nt	nt	nt
COc1cc(/C=C(\C#N)C(N)=O)ccc1OS(=O)(=O)c1ccc(C)cc1	i	i	4.9*	i	43*	30%*	40%*	31%*
C=CCn1c(SC(C)CC)nc(O)cc1=O (centres undefined)	i	i	4.8*	i	i	i	i	i
CC(=O)Oc1ccc2ccccc2c1C(NC(=O)Cc1ccccc1)c1ccccc1 (centres undefined)	i	i	5.5*	i	i	14%*	30%*	i
CC(Sc1nnc(-c2ccccc2)c(-c2ccccc2)n1)C(=O)N1CCc2ccccc21 (centres undefined)	i	i	i	i	i	nt	nt	nt
Cc1ccc(NC(=O)c2ccc3nc(N4CCOCC4)sc3c2)c(Cl)c1	i	i	i	i	i	nt	nt	nt
COc1ccc(C(CNC(=O)c2ccc(-c3ccccc3)cc2)N(C)C)cc1OC (centres undefined)	i	i	i	i	i	nt	nt	nt
CC(OC(=O)CN1C(=O)C2C3C=CC(C4CC34)C2C1=O)C(=O)c1ccccc1 (centres undefined)	i	i	i	i	i	nt	nt	nt
CC(=O)c1cccc(NC(=O)c2cc(=O)[nH]c3ccccc23)c1	i	i	i	i	i	nt	nt	nt
Cc1c(OCC(=O)N[C@@H](Cc2ccccc2)C(=O)O)ccc2c3c(c(=O)oc12)CCC3	i	i	i	i	i	i	i	i
COc1cc(OC)c(OC)cc1CNCCSc1nnnn1C	i	i	i	i	i	nt	nt	nt
O=c1[nH]c2ccc(Br)cc2c(-c2ccccc2)c1CN1CCOCC1	i	i	7.5*	i	i	19%*	48%*	i
Cc1cccc(N2CC(C(=O)Nc3nnc(SCC(=O)NCC4CCCO4)s3)CC2=O)c1 (centres undefined)	i	i	i	i	i	nt	nt	nt
SMILES	MrgX1 antagonist	RGS4 act	RGS4 block	MrgX1 PAM	MrgX1 ag	RGS4 block valid	M3R Ca ctr	M3R basal Ca ctr
Cc1ccc([N+](=O)[O-])cc1NC(=O)C[n+]1ccccc1	i	i	i	i	i	nt	nt	nt
C[C@@H](NC(=O)[C@@H]1Cc2ccccc2CN1)C(=O)Nc1ccc2c(c1)OCO2	i	i	i	i	i	nt	nt	nt
CC1=C(C#N)c2nc(N)c(C#N)c(C)c2/C1=C\c1ccc(-c2ccccc2C(=O)O)o1	nt	i	5.6*	nt	nt	24%*	32%*	i
O=C1Nc2ccccc2/C1=C\C(=O)c1ccccc1	i	i	i	i	i	nt	nt	nt
CC(NC(=O)C1CCCN1S(=O)(=O)c1ccc2c(c1)n(C)c(=O)c(=O)n2C)c1ccccc1 (centres undefined)	i	i	i	i	i	nt	nt	nt
CCOC(=O)[C@@H]1[C@H]2COc3ccccc3[C@H]2N2C(=O)N(c3ccc(F)cc3)C(=O)[C@]12C	i	i	i	i	i	i	i	i
O=C(O)COc1ccc(/C=C2/SC(=S)N(Cc3ccccc3)C2=O)cc1	i	i	i	i	i	nt	42%*	i
C/C=C/COC(=O)C1=C(C)NC(=O)NC1c1ccc2c(c1)OCO2 (centres undefined)	i	i	i	i	i	nt	nt	nt
Cn1cnc2cc(NC(=O)c3cccs3)ccc21	i	i	i	i	i	nt	nt	nt
CO/N=C/NC(=O)C1=NOC(CNc2ncc(C(F)(F)F)cc2Cl)C1 (centres undefined)	i	i	i	i	i	nt	nt	nt
C/C(=N\NC(=O)Cc1ccc(F)cc1)c1ccc(O)cc1	i	i	i	i	i	nt	nt	nt
CCN(CC)CCN(C(=O)c1ccc2c(c1)CCCC2)c1nc2cc(OC)c(OC)cc2s1	i	i	5.3*	i	i	i	i	i
O=C(Nc1nnc(-c2ccc3c(c2)OCCO3)o1)C1CCCCC1	i	i	8.4*	i	i	7.0%*	i	i
Cc1cc(NC(=O)CSc2nnnn2-c2ccc(C)c(Cl)c2)no1	i	i	i	i	i	nt	nt	nt
CN(CC(=O)Nc1ccccc1Br)C(=O)c1ccccc1-c1nc2ccccc2s1	i	i	i	i	i	nt	nt	nt
